Experimental data taken from ChEMBL document CHEMBL1129935, “Chromophore-modified bis-naphthalimides: synthesis and antitumor activity of bis-dibenz[de,h]isoquinoline-1,3-diones” (J Med Chem, 1997).

Assays:
[1] = system: HT-29; assay: In vitro cytotoxicity against HT-29 (human colon adenocarcinoma) cell line.; assay type: functional, cell-based
In short: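 Human colon carcinoma HT-29 cells, 3000/well in DMEM with 10% FBS, attached 24 h. Free bases dissolved in DMSO, final DMSO <1%, added as 1:4 serial dilutions. Exposure 72 h at 37 °C, 5% CO2. MTT added for 4 h, formazan solubilized overnight in 25% SDS (pH 2), absorbance read at 550 nm. IC50 taken as concentration giving 50% of control growth.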

[2] = system: Mus musculus; assay: Median survival time of Compound on C57B1/6 mice which was implanted intraperitoneally with M5076 murine sarcoma cells at the dose of 0.8 mg/kg (dose administered intraperitoneally on days 1, 5 and 9).; assay type: functional; settings: route intraperitoneal
In short: (§1)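 M5076 murine sarcoma cells (10^6) implanted ip in C57Bl/6 mice. Agent given as its dimethanesulfonate salt dissolved in water. Median survival time (MST) recorded for treated and concurrent control groups. Activity expressed as %T/C, the treated MST as a percentage of the control MST.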

[3] = system: Mus musculus; assay: Median survival time of treated mice (T) compared to controls expressed as a percentage (%T/C) at the dose of 0.8 mg/kg (dose administered intraperitoneally on days 1, 5 and 9).; assay type: functional; settings: route intraperitoneal; in short: as §1
[4] = system: Mus musculus; assay: Median survival time of treated mice (T) compared to controls expressed as a percentage (%T/C) at the dose of 1.2 mg/kg (dose administered intraperitoneally on days 1, 5 and 9).; assay type: functional; settings: route intraperitoneal; in short: as §1
[5] = system: Mus musculus; assay: Median survival time of treated mice (T) compared to controls expressed as a percentage (%T/C) at the dose of 1.8 mg/kg (dose administered intraperitoneally on days 1, 5 and 9).; assay type: functional; settings: route intraperitoneal; in short: as §1
[6] = system: Mus musculus; assay: Median survival time of Compound on C57B1/6 mice which was implanted intraperitoneally with M5076 murine sarcoma cells at the dose of 1.2 mg/kg (dose administered intraperitoneally on days 1, 5 and 9).; assay type: functional; settings: route intraperitoneal; in short: as §1
[7] = system: Mus musculus; assay: Median survival time of Compound on C57B1/6 mice which was implanted intraperitoneally with M5076 murine sarcoma cells at the dose of 1.8 mg/kg (dose administered intraperitoneally on days 1, 5 and 9).; assay type: functional; settings: route intraperitoneal; in short: as §1
[8] = system: Mus musculus; assay: Median survival time of treated mice (T) compared to controls expressed as a percentage (%T/C) at the dose of 2.2 mg/kg (dose administered intraperitoneally on days 1, 5 and 9).; assay type: functional; settings: route intraperitoneal
In short: (§2)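 M5076 murine sarcoma, 10^6 cells implanted intraperitoneally into C57Bl/6 mice. Median survival time recorded for treated (T) and control (C) groups. %T/C calculated as the treated median survival relative to the control median survival, times 100.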

[9] = system: Mus musculus; assay: Median survival time of treated mice (T) compared to controls expressed as a percentage (%T/C) at the dose of 3.3 mg/kg (dose administered intraperitoneally on days 1, 5 and 9).; assay type: functional; settings: route intraperitoneal; in short: as §2
[10] = system: Mus musculus; assay: Median survival time of treated mice (T) compared to controls expressed as a percentage (%T/C) at the dose of 5.0 mg/kg (dose administered intraperitoneally on days 1, 5 and 9).; assay type: functional; settings: route intraperitoneal; in short: as §2
[11] = system: Mus musculus; assay: Median survival time of treated mice (T) compared to controls expressed as a percentage (%T/C) at the dose of 7.5 mg/kg (dose administered intraperitoneally on days 1, 5 and 9).; assay type: functional; settings: route intraperitoneal; in short: as §2
[12] = system: Mus musculus; assay: Median survival time of Compound on C57B1/6 mice which was implanted intraperitoneally with M5076 murine sarcoma cells at the dose of 2.2 mg/kg (dose administered intraperitoneally on days 1, 5 and 9).; assay type: functional; settings: route intraperitoneal; in short: as §2
[13] = system: Mus musculus; assay: Median survival time of Compound on C57B1/6 mice which was implanted intraperitoneally with M5076 murine sarcoma cells at the dose of 3.3 mg/kg (dose administered intraperitoneally on days 1, 5 and 9).; assay type: functional; settings: route intraperitoneal; in short: as §2
[14] = system: Mus musculus; assay: Median survival time of Compound on C57B1/6 mice which was implanted intraperitoneally with M5076 murine sarcoma cells at the dose of 5.0 mg/kg (dose administered intraperitoneally on days 1, 5 and 9).; assay type: functional; settings: route intraperitoneal; in short: as §2
[15] = system: Mus musculus; assay: Median survival time of Compound on C57B1/6 mice which was implanted intraperitoneally with M5076 murine sarcoma cells at the dose of 7.5 mg/kg (dose administered intraperitoneally on days 1, 5 and 9).; assay type: functional; settings: route intraperitoneal; in short: as §2

Structure (SMILES) | IC50 [1] [nM] | also measured
O=C1c2cccc3cc4c([N+](=O)[O-])cccc4c(c23)C(=O)N1CCNCCNCCN1C(=O)c2cccc3cc4c([N+](=O)[O-])cccc4c(c23)C1=O | 95 | –
O=C1c2cccc3cc4ccccc4c(c23)C(=O)N1CCN1CCCN(CCN2C(=O)c3cccc4cc5ccccc5c(c34)C2=O)C1 | 2 | –
O=C1c2cccc3cc4c([N+](=O)[O-])cccc4c(c23)C(=O)N1CCNCCCNCCN1C(=O)c2cccc3cc4c([N+](=O)[O-])cccc4c(c23)C1=O | 35 | –
O=C1c2cccc3cc4ccccc4c(c23)C(=O)N1CCCNCCNCCCN1C(=O)c2cccc3cc4ccccc4c(c23)C1=O | 95 | –
CN(CCN(C)CCN1C(=O)c2cccc3cc4ccccc4c(c23)C1=O)CCN1C(=O)c2cccc3cc4ccccc4c(c23)C1=O | 75 | –
O=C1c2cccc3cc4ccccc4c(c23)C(=O)N1CCNCCN1C(=O)c2cccc3cc4ccccc4c(c23)C1=O | 30 | –
O=C1c2cccc3cc4ccccc4c(c23)C(=O)N1CCCNCCCNCCCN1C(=O)c2cccc3cc4ccccc4c(c23)C1=O | 90 | –
O=C1c2cccc3cc4ccccc4c(c23)C(=O)N1CCNCCCCCNCCN1C(=O)c2cccc3cc4ccccc4c(c23)C1=O | 9 | –
O=C1c2cccc3cc4ccccc4c(c23)C(=O)N1CCNCCNCCN1C(=O)c2cccc3cc4ccccc4c(c23)C1=O | 9 | –
O=C1c2cccc3cc4ccccc4c(c23)C(=O)N1CCCNCCN1C(=O)c2cccc3cc4ccccc4c(c23)C1=O | 2000 | –
O=C1c2cccc3cc4ccccc4c(c23)C(=O)N1CCCNCCCCNCCCN1C(=O)c2cccc3cc4ccccc4c(c23)C1=O | 200 | –
CN(CCCN1C(=O)c2cccc3cc4ccccc4c(c23)C1=O)CCCN1C(=O)c2cccc3cc4ccccc4c(c23)C1=O | 19 | –
O=C1c2cccc3cc4ccccc4c(c23)C(=O)N1CCNCCCNCCN1C(=O)c2cccc3cc4ccccc4c(c23)C1=O | 4 | MST [2]: 31.5 days; T/C [3]: 143%; T/C [4]: 155%; T/C [5]: 143%; MST [6]: 34 days; MST [7]: 31.2 days
O=C1c2cccc3cc4ccccc4c(c23)C(=O)N1CCCNCCCN1C(=O)c2cccc3cc4ccccc4c(c23)C1=O | 20 | –
O=C1c2cccc3cc4ccccc4c(c23)C(=O)N1CCCCNCCCN1C(=O)c2cccc3cc4ccccc4c(c23)C1=O | 70 | –
O=C1c2cccc3cc4ccccc4c(c23)C(=O)N1CCNCCCCNCCN1C(=O)c2cccc3cc4ccccc4c(c23)C1=O | 41 | –
CN(C)CCN1C(=O)c2cccc3cc(N)cc(c23)C1=O [AMONAFIDE] | 3000 | –
CN(C)CCN1C(=O)c2cccc3cc4ccccc4c(c23)C1=O [AZONAFIDE] | 140 | –
O=C1c2cccc3cccc(c23)C(=O)N1CCNCCCNCCN1C(=O)c2cccc3cccc(c23)C1=O [ELINAFIDE] | 14 | T/C [8]: 91%; T/C [9]: 91%; T/C [10]: 102%; T/C [11]: 89%; MST [12]: 21.5 days; MST [13]: 21.5 days; MST [14]: 24 days; MST [15]: 21 days
CN(C)CCN1C(=O)c2cccc3cc([N+](=O)[O-])cc(c23)C1=O [MITONAFIDE] | 600 | –
